Experimental data: ChEMBL document CHEMBL4602735, “Discovery of (1H-Pyrazolo[3,4-c]pyridin-5-yl)sulfonamide Analogues as Hepatitis B Virus Capsid Assembly Modulators by Conformation Constraint” (J Med Chem, 2020)
Blank lines part the entries; values can stand above or below the compound they belong to. Activity calls are given as the source filed them. The rule behind the calls is not given here.

Legend:
[1] = test system: Hepatitis B virus; assay: Antiviral activity against HBV infected in human HepAD38 cells assessed as inhibition of intracellular viral DNA accumulation at 2 uM for 4 days by qPCR or qRT-PCR relative to control; assay type: functional, organism-based
Outline: (§1)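 HepAD38 or HepG2.2.15 cells were treated at 2 µM for 4 days, with medium replaced every 2 days. Intracellular and extracellular DNA and RNA were quantified by qPCR or qRT-PCR, and HBeAg and HBsAg by ELISA. Results were compared with DMSO vehicle as mean ± SD, using a two-tailed t-test.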

[2] = test system: Hepatitis B virus; assay: Antiviral activity against HBV infected in human HepG2.2.15 cells assessed as inhibition of intracellular viral RNA accumulation at 2 uM for 4 days by qPCR or qRT-PCR relative to control; assay type: functional, organism-based; details: HepG2 2.2.15; outline: as §1
[3] = Cytotoxicity in human HepG2 cells assessed as induction of cell killing; assay type: cell-based
[4] = Solubility in pH 6.8 phosphate buffer at 1 mg at 25 degC by HPLC analysis; assay type: physicochemical
Outline: (§2)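 Solubility determined in water or 0.067 M phosphate buffer at pH 5.8, 6.8 and 7.4. Values are reported in mg/mL; ND means below the detection limit.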

[5] = Drug level in C57BL/6 mouse liver at 100 mg/kg, po measured after 5 mins by HPLC analysis; assay type: ADME, organism-based; details: in vivo
[6] = test system: Hepatitis B virus; assay: Antiviral activity against multidrug-resistant HBV infected in human HepG2.1403F cells assessed as reduction in viral replication incubated for 6 days by PCR analysis; assay type: functional, organism-based; details: 144 h
Outline: (§3)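 Wild-type HBV replication measured in HepAD38 and HepG2.2.15 cells, lamivudine/entecavir-resistant HBV in HepG2.A64 cells (rtL180M+rtT184L+rtM204V) and multidrug-resistant HBV in HepG2.1403F cells (rtL180M+rtM204V+rtS202G+rtN236T). Read-out is reduction of HBV DNA. EC50 is reported as mean ± SD.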

[7] = test system: Hepatitis B virus; assay: Antiviral activity against HBV genotype D in hydrodynamic injection-based C57BL/6 mouse model of HBV infection assessed as inhibition of serum HBV DNA level at 100 mg/kg, po dosed twice daily for 7 days by real-time PCR analysis; assay type: functional, organism-based
[8] = Clearance in C57BL/6 mouse at 20 mg/kg, iv measured from 5 mins to 24 hrs by HPLC analysis; assay type: ADME, organism-based; details: in vivo
Outline: (§4)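 Male C57BL/6 mice, n=3. Dosing 20 mg/kg i.v. or 100 mg/kg p.o. of parent; prodrug p.o. at 100 or 200 mg/kg. The parent compound was measured in blood/plasma and in liver from 5 min onward. Readouts were Cmax, Tmax, t1/2, CL, AUC and oral bioavailability.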

[9] = AUC in C57BL/6 mouse plasma at 100 mg/kg, po measured from 5 mins to 24 hrs by HPLC analysis; assay type: ADME, organism-based; design: time upper 24 hr, dose 100 mg/kg, time lower 0.083 hr, route oral; outline: as §4
[10] = Half life in C57BL/6 mouse at 20 mg/kg, iv measured from 5 mins to 24 hrs by HPLC analysis; assay type: ADME, organism-based; details: in vivo; outline: as §4
[11] = test system: Hepatitis B virus; assay: Antiviral activity against HBV infected in human HepG2.2.15 cells assessed as inhibition of intracellular viral DNA accumulation at 2 uM for 4 days by qPCR or qRT-PCR relative to control; assay type: functional, organism-based; details: HepG2 2.2.15; outline: as §1
[12] = Intrinsic clearance in mouse liver microsomes; assay type: ADME, Microsome; details: read-out: CLH
[13] = Cytotoxicity in human HepAD38 cells assessed as induction of cell killing; assay type: cell-based
[14] = Cmax in C57BL/6 mouse blood at 100 mg/kg, po measured from 5 mins to 24 hrs by HPLC analysis; assay type: ADME, organism-based; design: dose 100 mg/kg, route oral; outline: as §4
[15] = test system: Hepatitis B virus; assay: Inhibition of HBsAg secretion in HBV infected human HepG2.2.15 cells at 2 uM for 4 days by ELISA; assay type: functional, organism-based; details: HepG2 2.2.15; outline: as §1
[16] = test system: Hepatitis B virus; assay: Antiviral activity against HBV genotype D in hydrodynamic injection-based C57BL/6 mouse model of HBV infection assessed as inhibition of HBV replication at 50 mg/kg, po dosed once daily for 7 days by real-time PCR analysis; assay type: functional, organism-based
[17] = Tmax in C57BL/6 mouse liver at 100 mg/kg, po measured from 5 mins to 24 hrs by HPLC analysis; assay type: ADME, organism-based
Outline: (§5)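 Male C57BL/6 mice, single oral dose of prodrug at 100 or 200 mg/kg; blood and liver levels of the parent compound measured over time; N=3; Tmax taken from the concentration–time profiles.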

[18] = test system: Hepatitis B virus; assay: Antiviral activity against HBV infected in human HepG2.2.15 cells assessed as reduction in viral DNA levels incubated for 6 days by PCR analysis; assay type: functional, organism-based; details: HepG2 2.2.15, 144 h
[19] = AUC in C57BL/6 mouse liver at 20 mg/kg, iv measured from 5 mins to 24 hrs by HPLC analysis; assay type: ADME, organism-based; design: time lower 0.083 hr, dose 20 mg/kg, time upper 24 hr, route intravenous; details: in vivo; outline: as §4
[20] = test system: Hepatitis B virus; assay: Antiviral activity against HBV genotype D in hydrodynamic injection-based C57BL/6 mouse model of HBV infection assessed as inhibition of liver HBV DNA level at 100 mg/kg, po dosed twice daily for 7 days by real-time PCR analysis; assay type: functional, organism-based
[21] = test system: Hepatitis B virus; assay: Antiviral activity against HBV genotype D in hydrodynamic injection-based C57BL/6 mouse model of HBV infection assessed as inhibition of liver HBV DNA level at 50 mg/kg, po dosed twice daily for 7 days by real-time PCR analysis; assay type: functional, organism-based
[22] = test system: Hepatitis B virus; assay: Antiviral activity against HBV genotype D in hydrodynamic injection-based C57BL/6 mouse model of HBV infection assessed as inhibition of serum HBV DNA level at 50 mg/kg, po dosed twice daily for 7 days by real-time PCR analysis; assay type: functional, organism-based
[23] = Oral bioavailability in C57BL/6 mouse liver at 100 mg/kg measured from 5 mins to 24 hrs by HPLC analysis; assay type: ADME, organism-based; outline: as §4
[24] = Selectivity index, ratio of CC50 for cytotoxicity in human HepAD38 cells assessed as induction of cell killing to EC50 for antiviral activity against HBV infected in human HepAD38 cells assessed as reduction in viral DNA levels incubated for 6 days by PCR analysis; assay type: toxicity, cell-based; details: read-out: Ratio CC50/EC50
[25] = AUC in C57BL/6 mouse plasma at 20 mg/kg, iv measured from 5 mins to 24 hrs by HPLC analysis; assay type: ADME, organism-based; design: dose 20 mg/kg, time upper 24 hr, time lower 0.083 hr, route intravenous; outline: as §4
[26] = test system: Hepatitis B virus; assay: Antiviral activity against HBV infected in human HepG2.A64 cells containing reverse transcriptase L180M/T184L/M204V mutant assessed as reduction in viral replication incubated for 6 days by PCR analysis; assay type: functional, organism-based; details: HepG2.A64, 144 h; outline: as §3
[27] = AUC in C57BL/6 mouse liver at 100 mg/kg, po measured from 5 mins to 24 hrs by HPLC analysis; assay type: ADME, organism-based; design: time 0.083-24 hr, dose 100 mg/kg, route oral; details: in vivo; outline: as §4
[28] = test system: Hepatitis B virus; assay: Antiviral activity against HBV infected in human HepAD38 cells assessed as inhibition of intracellular viral RNA accumulation at 2 uM for 4 days by qPCR or qRT-PCR relative to control; assay type: functional, organism-based; outline: as §1
[29] = test system: Hepatitis B virus; assay: Inhibition of HBsAg secretion in HBV infected human HepAD38 cells at 2 uM for 4 days by ELISA; assay type: functional, organism-based; outline: as §1
[30] = test system: Hepatitis B virus; assay: Antiviral activity against HBV infected in human HepAD38 cells assessed as reduction in viral DNA levels incubated for 6 days by PCR analysis; assay type: functional, organism-based; details: HePAD38, 144 h
[31] = Tmax in C57BL/6 mouse blood at 100 mg/kg, po measured from 5 mins to 24 hrs by HPLC analysis; assay type: ADME, organism-based; outline: as §5
[32] = Cmax in C57BL/6 mouse liver at 100 mg/kg, po measured from 5 mins to 24 hrs by HPLC analysis; assay type: ADME, organism-based; design: dose 100 mg/kg, route oral; details: in vivo; outline: as §4
[33] = Solubility in pH 7.4 phosphate buffer at 1 mg at 25 degC by HPLC analysis; assay type: physicochemical; outline: as §2
[34] = Tmax in C57BL/6 mouse blood at 200 mg/kg, po measured from 5 mins to 24 hrs by HPLC analysis; assay type: ADME, organism-based; outline: as §5
[35] = AUC in C57BL/6 mouse liver at 200 mg/kg, po measured from 5 mins to 24 hrs by HPLC analysis; assay type: ADME, organism-based; design: time upper 24 hr, dose 200 mg/kg, time lower 0.083 hr, route oral; details: in vivo; outline: as §4
[36] = Cmax in C57BL/6 mouse liver at 200 mg/kg, po measured from 5 mins to 24 hrs by HPLC analysis; assay type: ADME, organism-based; design: dose 200 mg/kg, route oral; details: in vivo; outline: as §4
[37] = Solubility in pH 5.8 phosphate buffer at 1 mg at 25 degC by HPLC analysis; assay type: physicochemical; outline: as §2
[38] = Oral bioavailability in C57BL/6 mouse liver at 200 mg/kg measured from 5 mins to 24 hrs by HPLC analysis; assay type: ADME, organism-based; outline: as §4
[39] = Solubility in water at 1 mg at 25 degC by HPLC analysis; assay type: physicochemical; outline: as §2
[40] = AUC in C57BL/6 mouse plasma at 200 mg/kg, po measured from 5 mins to 24 hrs by HPLC analysis; assay type: ADME, organism-based; design: time 0.083-24 hr, dose 200 mg/kg, route oral; outline: as §4
[41] = Cmax in C57BL/6 mouse blood at 200 mg/kg, po measured from 5 mins to 24 hrs by HPLC analysis; assay type: ADME, organism-based; design: dose 200 mg/kg, route oral; outline: as §4
[42] = Tmax in C57BL/6 mouse liver at 200 mg/kg, po measured from 5 mins to 24 hrs by HPLC analysis; assay type: ADME, organism-based; outline: as §5
[43] = Half life in mouse plasma by HPLC analysis; details: in vitro

Compound: Cc1cc(Nc2nn(C3CC3)c3cnc(S(=O)(=O)N4CCC(O)CC4)cc23)ccc1F
inhibition [1]: Active
inhibition [2]: Active
CC50 [3]: > 100 µM
solubility ([4]; BLD = below limit of detection): Bld
Drug uptake [5]: > 10 nmol/g
EC50 [6]: 0.33 nM
Activity [7]: inactive
clearance [8]: 2.33 mL/min
AUC [9]: 1580 ng·h/mL
half-life [10]: 37.8 min
inhibition [11]: Active
microsomal CLint [12]: 10.3 µL/min/mg
CC50 [13]: > 100 µM
Cmax [14]: 1190 nM
inhibition [15]: inactive
Activity [16]: inactive
Tmax [17]: 0.5 h
EC50 [18]: 3.5 nM
AUC [19]: 62 nmol·h/g
Activity [20]: inactive
Activity [21]: inactive
Activity [22]: inactive
bioavailability [23]: 12%
selectivity ratio at 144 h [24]: > 2940
AUC [25]: 2600 ng·h/mL
EC50 [26]: 0.25 nM
AUC [27]: 142 nmol·h/g
inhibition [28]: Active
inhibition [29]: inactive
EC50 [30]: 34 nM
Tmax [31]: 30 min
Cmax [32]: 32 nmol/g

solubility ([4]; phosphate buffer, read-out: solubility): 6650 µg/mL
Drug uptake [5]: > 10 nmol/g
solubility [33]: 31 µg/mL
Tmax [34]: 1 h
AUC [35]: 482 nmol·h/g
AUC [9]: 7010 ng·h/mL
Cmax [36]: 59 nmol/g
solubility [37]: 7600 µg/mL
bioavailability [38]: 132%
solubility [39]: 8130 µg/mL
Cmax [14]: 3730 nM
AUC [40]: 21100 ng·h/mL
Tmax [17]: 2 h
Cmax [41]: 8.84 µM
bioavailability [23]: 87.6%
Tmax [42]: 4 h
AUC [27]: 306 nmol·h/g
half-life [43]: 47 min
Tmax [31]: 60 min
Cmax [32]: 40 nmol/g
Compound: Cc1cc(Nc2nn(C3CC3)c3cnc(S(=O)(=O)N4CCC(OC(=O)CN(C)C)CC4)cc23)ccc1F.O=C(O)CC(O)(CC(=O)O)C(=O)O
